Assay outcomes as filed in PubChem.
M1 antag = human M1 muscarinic receptor antagonists, primary screen, CHO-K1 cells, Fluo-8 calcium fluorescence, 1536-well | CHO-K1 hM1, ACh EC80 antagonist | 360,000 tested, 1.3% active | inhibition, % at 3 µM;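 active = percent inhibition above its own plate's cutoff, namely the mean of that plate's compound wells plus 3 SD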;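 also: peak over basal fluorescence ratio during 140 s after agonist addition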
CHRM5 PAM = human M5 muscarinic receptor positive allosteric modulators, primary screen, CHO-K1 cells, Fluo-8 calcium fluorescence; Muscarinic acetylcholine receptor M5 (Homo sapiens), P08912; CHO-K1 hM5, ACh EC20 PAM; 0% = ACh EC20, 100% = ACh EC100; activation, % at 3 µM; 360,000 tested, 0.3% active;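 active = activation above the run cutoff, the mean activation of all test compounds plus 3 SD, cut at about 18% in these data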
Target sequence (P08912 whole entry, looked up): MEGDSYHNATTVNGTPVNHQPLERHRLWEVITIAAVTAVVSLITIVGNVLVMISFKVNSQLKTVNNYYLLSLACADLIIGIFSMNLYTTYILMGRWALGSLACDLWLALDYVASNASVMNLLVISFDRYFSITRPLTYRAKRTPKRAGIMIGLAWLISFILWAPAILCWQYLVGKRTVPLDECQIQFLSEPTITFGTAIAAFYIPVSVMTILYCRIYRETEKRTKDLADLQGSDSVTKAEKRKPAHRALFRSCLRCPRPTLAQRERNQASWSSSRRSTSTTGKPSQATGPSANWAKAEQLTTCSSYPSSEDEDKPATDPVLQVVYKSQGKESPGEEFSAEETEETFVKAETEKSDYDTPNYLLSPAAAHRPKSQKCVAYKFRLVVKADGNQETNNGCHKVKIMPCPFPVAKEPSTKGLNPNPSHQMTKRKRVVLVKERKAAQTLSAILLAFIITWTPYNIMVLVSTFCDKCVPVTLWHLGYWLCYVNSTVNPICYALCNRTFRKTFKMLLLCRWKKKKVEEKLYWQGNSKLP
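Probe or stimulus: acetylcholine, EC20 level; Assay system: human M5 receptor in CHO-K1 cells; Schedule: compound preincubation 140 s before EC20 acetylcholine addition; Technique: intracellular calcium via Fluo-8 fluorescence; Dosing: single-point, 3 µM nominal; Read-out basis: percent activation from peak-over-basal fluorescence ratio, scaled EC20-to-EC100 acetylcholine; Repeats: one well per compound, no replicates.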
CHRM5 antagonist = human M5 muscarinic receptor antagonists, primary screen, CHO cells, Fluo-8 calcium fluorescence | AID 624040, 2012 | inhibition, % at 3 µM | Muscarinic acetylcholine receptor M5 (Homo sapiens), P08912 | CHO-hM5 cells, ACh EC80 | 360,000 tested, 0.59% active;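 active = inhibition above a per-plate cutoff, the mean of that plate's test compounds plus 3 SD, cut at about 27% in these data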
M1 PAM = human M1 muscarinic receptor positive allosteric modulators, primary screen, CHO-K1 cells, Fluo-8 calcium fluorescence, 1536-well; Muscarinic acetylcholine receptor M1 (Homo sapiens), P11229; CHO-K1 hM1, ACh EC20; 0% = ACh EC20, 100% = maximal ACh; activation, % at 3 µM; 360,000 tested, 0.088% active; AID 588819, 2011; in the data active = activation above about 19%, passing the limit was not always enough
M1 ag = human M1 muscarinic receptor agonists, primary screen, Fluo-8 calcium fluorescence, CHO-K1 cells, HTS. 360,000 tested, 0.33% active. CHO-K1 hM1, agonist mode; 0% DMSO, 100% acetylcholine EC100. Muscarinic acetylcholine receptor M1 (Homo sapiens), P11229. activation, % at 3 µM;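 active = activation above the run's mean compound activation plus 3 SD, cut at about 16% in these data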;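 also: peak over basal fluorescence ratio within a 140 s kinetic read after compound addition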
M5 ag = human M5 muscarinic receptor agonists, primary screen, CHO-K1 cells, Fluo-8 calcium fluorescence; Muscarinic acetylcholine receptor M5 (Homo sapiens), P08912; 360,000 tested, 0.19% active; activation, % at 3 µM; AID 624037, 2012; CHO-K1 hM5 cells; 0% DMSO wells, 100% maximal acetylcholine response;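 active = activation above the run's mean over test compounds plus 3 SD, cut at about 23% in these data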;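 also: signal is peak over basal fluorescence ratio across the kinetic read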
A number is an active result; . = inactive; / = not tested or not shown. Hits are enriched below; roughly 2.1% of the tested compounds scored in any of these assays.

SMILES | M1 antag | CHRM5 PAM | CHRM5 antagonist | M1 PAM | M1 ag | M5 ag
CC(C)(C)C(=O)COC(=O)c1cc(-c2cccnc2)nc2ccccc12 | . | . | . | . | . | .
O=C(C1=C[C@H](c2coc3ccccc3c2=O)C[C@H](OCCCCO)O1)N1CCN(Cc2ccccc2)CC1 | . | . | 62 | . | . | .
CC(=O)Nc1ccc(CN2CCN(C3CCCC3)C(CCO)C2)cc1 (configuration not stated) | . | . | . | . | . | .
CSCCC(NC(=O)c1ccco1)C(=O)N1CCC(C(N)=O)CC1 (configuration not stated) | . | . | . | . | . | .
C(=C\c1ccccc1)/CN1CCN(C(c2ccccc2)c2nnnn2C2CCCCC2)CC1 (configuration not stated) | 43 | . | . | . | . | .
CCN(C(=O)COC(=O)c1cc(C)oc1C)c1c(N)n(Cc2ccccc2)c(=O)[nH]c1=O | . | . | . | . | . | .
Cc1ccc(CN2C(=O)c3ccccc3Sc3ccc(C(=O)NCCCN4CCOCC4)cc32)cc1 | . | . | . | . | . | .
O=C(Nc1cccc(S(=O)(=O)c2cccc(NC(=O)c3ccco3)c2)c1)c1ccco1 | . | . | . | . | . | .
CCN1CCN(c2ccc(S(=O)(=O)N3CCOCC3)cc2NC(=O)c2ccccc2SC)CC1 | . | . | . | . | 24 | .
COc1ccccc1/C=C/C(=O)OCC(=O)c1c(N)n(C)c(=O)n(C)c1=O | . | 19 | . | . | . | .
Cc1c(C(=O)NCc2ccccc2)sc(=O)n1Cc1ccccc1F | . | . | . | . | . | .
O=C(c1cc(COc2ccc(F)cc2Cl)on1)N1CCCCC1c1cccnc1 (configuration not stated) | . | . | . | . | . | .
CCN(CC)CCNC(=O)c1ccc(NC(=O)c2c(C)nn(-c3ccc(F)cc3)c2Cl)cc1 | 100.7 | . | 48.7 | . | . | .
CC(C)CN1C(=S)SC(C)(C)C1n1oc(=O)n(-c2ccccc2)c1=O (configuration not stated) | . | . | . | . | . | .
COc1ccc(C(C(=O)NCC2CCCO2)N(C(=O)CNC(=O)c2ccco2)c2ccccc2)cc1OC (configuration not stated) | . | . | . | . | . | .
Cc1ccc(Oc2ncccc2C(=O)NCC(=O)O)cc1 | . | 21 | . | . | . | .
Cc1cc(C)nc(CCNC(=O)c2cc(COc3c(F)cccc3F)on2)n1 | . | . | . | . | . | .
NCCCC[C@H]1CN=C(N)N1CCc1cccc2ccccc12 | . | . | . | . | . | .
COC(=O)/C=C1/S/C(=N/NC(=O)c2ccc(OC)cc2)NC1=O | . | . | . | . | . | .
COc1cccc(COc2cc3ccccc3nc2C)c1 | 34 | . | 31 | . | . | .
c1cncc(CNc2ncnc3sccc23)c1 | . | . | . | . | . | .
O=C(NCc1ccccn1)Nc1cc(Cl)cc(Cl)c1 | . | . | . | . | . | .
O=C1CC(N2CCN(Cc3ccc4c(c3)OCO4)CC2)C(=O)N1c1cccc2ccccc12 (configuration not stated) | . | . | . | . | . | .
CC(=O)CC(=O)Nc1ccn(-c2ccccc2)n1 | . | 20 | . | . | . | .
CC(C)(C)N(Cc1ccccc1)C(=O)c1ccc(Cl)cc1[N+](=O)[O-] | 39 | . | . | . | . | .
CCC(C)(C#CCN1CCCCC1)OCCC#N (configuration not stated) | 69.0 | . | 60.3 | . | . | .
CN(C)CCCNC(=O)N1c2ccccc2C=Cc2ccccc21 | 97 | . | 72 | . | . | .
c1ccc(CNc2nc(NCc3cccs3)nc3ccsc23)cc1 | . | . | 42 | . | . | .
